Screens as filed in PubChem BioAssay.
Hits are enriched below; roughly 1.5% of the tested compounds scored in any of these assays.
PPC-1+TRAIL kill: compounds killing PPC-1 cancer cells with TRAIL present, primary screen, TRAIL potentiator project, ATPLite luminescence, uHTS; PPC-1 cells + TRAIL, ATPLite viability luminescence; cell killing (% activity), % at 4 µM or 5 µM; actives 0.41% (n = 220,000); AID 1443, 2008;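 active = cell killing above 50% in the first pass at 4 µM, then a duplicate retest at 5 µM averaging 50% or more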;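 also: plate controls were cells with TRAIL plus DMSO for no effect and medium-only wells lacking cells for full effect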
FLuc stim CS: FLuc activators, initial screening, artefact control for FLuc-dependent activation tests, biochemical, ATPlite luminescence | Luciferin 4-monooxygenase (Photinus pyralis), P08659 | activation factor at 10 µM | 200,000 tested, under 10 active | ATPlite luciferase biochemical, 10 min; 0 = ATP-free wells, 1 = DMSO control;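 active = luciferase activation factor, scaled between plate controls, of at least 2 with compound at 10 µM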
Target sequence (P08659 whole entry, looked up): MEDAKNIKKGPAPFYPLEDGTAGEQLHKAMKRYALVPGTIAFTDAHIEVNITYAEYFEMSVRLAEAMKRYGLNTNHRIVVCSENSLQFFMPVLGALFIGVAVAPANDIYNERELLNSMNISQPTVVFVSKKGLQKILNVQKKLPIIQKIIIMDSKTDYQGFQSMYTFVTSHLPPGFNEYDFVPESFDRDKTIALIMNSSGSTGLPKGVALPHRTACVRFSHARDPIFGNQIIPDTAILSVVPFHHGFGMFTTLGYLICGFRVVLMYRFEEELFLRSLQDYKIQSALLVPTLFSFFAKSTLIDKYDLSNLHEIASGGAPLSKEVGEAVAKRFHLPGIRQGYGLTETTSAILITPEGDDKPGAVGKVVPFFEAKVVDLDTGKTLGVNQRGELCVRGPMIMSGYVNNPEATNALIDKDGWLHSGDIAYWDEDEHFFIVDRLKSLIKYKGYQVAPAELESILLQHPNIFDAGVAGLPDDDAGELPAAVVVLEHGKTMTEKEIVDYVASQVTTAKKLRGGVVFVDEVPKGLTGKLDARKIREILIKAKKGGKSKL
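Assay system: Luciferase/luciferin detection reagent, cell-free biochemical luciferase assay / Also added: ATP substrate / Schedule: 10 min at ambient temperature / Measured by: luminescence measurement of luciferase light output / Benchmarks: low control with PBS replacing ATP, high control enzyme plus ATP without compound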
C8 TRAIL sens: viability loss with TRAIL in NB7+C8 cells, primary screen, TRAIL sensitizer project, cell-based, ATPlite luminescence; inhibition (viability loss, TRAIL sensitization), % at 10 µM; actives 1% (n = 360,000); AID 624354, 2012;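 active = compounds causing at least 50% loss of cell viability in the single-dose screen, relative to plate controls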
FLuc inhib CS: firefly luciferase enzyme inhibitors, primary screen, artefact control for luciferase-based inhibitor screens, biochemical, luminescence, ATPLite; actives 1.5% (n = 200,000); 10 min; inhibition, % at 10 µM; Luciferin 4-monooxygenase (Photinus pyralis), P08659; AID 1006, 2008;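 active = inhibition above about 50% when tested at 10 µM, limit read from the data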
An asterisk follows results filed as active; x = not tested or not shown.

SMILES | PPC-1+TRAIL kill | FLuc stim CS | C8 TRAIL sens | FLuc inhib CS
Cc1cc(C)cc(NS(=O)(=O)c2ccc3c(c2)c(=O)n(C)c(=O)n3C)c1 | 16.6 | 1.1 | 79.7* | -9.9
CCOC(=O)[C@@H]1[C@H]2COc3cc(OC)ccc3[C@H]2N2C(=O)N(c3ccc(C(F)(F)F)cc3)C(=O)[C@]12C | x | x | 6.4 | x
Cc1ccc(C(=O)Nc2sc3c(c2C#N)CCCCC3)cc1C | 13.0 | 1 | 5.7 | 0.6
COc1ccccc1NC(=O)/C=C/c1ccc2c(c1)OCO2 | 10.0 | 0.4 | 19.7 | 60.8*
Fc1cccc(CSc2nc3ccncc3[nH]2)c1 | 40.7 | 0.2 | 57.5* | 78.5*
CCOC(=O)c1nnn2c1nc(Nc1cccc(C(F)(F)F)c1)c1ccccc12 | 18.5 | x | 59.3* | x
Cc1nc(-c2coc3cc(O)c(C)cc3c2=O)cs1 | 12.5 | 0.2 | 60.2* | 82.7*
COc1ccc(CC2=C(O)c3ccccc3C(=O)C2=O)cc1 | x | x | -2.6 | x
COC(=O)c1cccc(CSc2nc3ccccc3[nH]2)c1 | 36.0 | 0.4 | 31.3 | 59.6*
Nc1[nH]c(N=NC(=O)c2ccccc2O)c2ccccc12 | 46.5 | 0.1 | 72.2* | 85.4*
COc1ccc(C(=O)c2sc3nc(-c4ccccc4)ccc3c2N)cc1 | 6.5 | 1 | 2.0 | -4.1
C=CCNC(=O)c1ccc2c3n(nc2c1)-c1ccc(Cl)cc1CO3 | x | x | 23.3 | x
CCn1cc(Cl)c(C(=O)Nc2cccc(C(F)(F)F)c2)n1 | 17.2 | 1 | -1.1 | 1.3
NC(N)=NCCCS(=O)(=O)Nc1ccc(Nc2c3ccccc3nc3cc([N+](=O)[O-])ccc23)cc1 | x | x | -1.1 | x
CCN(CC)C(=O)C1=C(C)N(Cc2ccc(OC)cc2)C(=O)C(CC(=O)NCCc2ccccn2)C1 (stereo unspecified) | x | x | 1.2 | x
CNS(=O)(=O)c1ccc(CNC[C@H]2O[C@@H](n3cnc4c(=O)[nH]c(N)nc43)[C@H](O)[C@@H]2O)cc1 | x | x | -2.8 | x
CCOc1ccc(C(=O)Nc2cc(C)c3c(=O)oc4ccccc4c3n2)cc1 | 15.9 | 1 | 56.3* | -2.2
COC(=O)c1ccc(CNC(=O)CC[C@H]2O[C@@H](n3cc(C)c(=O)[nH]c3=O)C[C@@H]2O)cc1 | x | x | 1.5 | x
Cc1sc2ncnc(N=Nc3c(O)[nH]c4ccccc34)c2c1C | 27.9 | 0.5 | 43.5 | 50.0*
Oc1cccc(/C=N/Nc2cccc3cccnc23)c1 | 33.0 | 0.2 | 54.2* | 80.9*
CN(C)c1ccc(/C=C(\C#N)c2ccccn2)cc1 | 14.2 | 0 | 93.9* | 97.1*
Cc1ccc(CNC(=O)C2CCCN(S(=O)(=O)N3CC(C)CC(C)C3)C2)cc1 (stereo unspecified) | x | x | -7.5 | x
Cc1ccc(C(=O)Nc2nnc(SCC(=O)N3CCCc4ccccc43)s2)cc1 | 95.1* | 0 | 97.3* | 97.7*
COc1ccccc1C(=O)Nc1ccc2c(c1)nc1n2CCN(Cc2ccccc2)C1 | -4.7 | 1 | 0.7 | 2.3
C#Cc1cccc(Nc2nc(NCCOC)nc3ccsc23)c1 | x | x | 8.0 | x
SMILES | PPC-1+TRAIL kill | FLuc stim CS | C8 TRAIL sens | FLuc inhib CS
Cc1cc2c(cc1C)NC(=O)CC(c1ccccc1)=N2 | x | x | 21.3 | x
Nc1nc(=S)c2[nH]cnc2[nH]1 | x | x | 74.9* | x
COc1cccc2cc(-c3nnc(-c4ccccc4)o3)c(=O)oc12 | x | 0.1 | 38.1 | 91.3*
CN1CCN(C(=O)c2ccc(-c3cccs3)s2)CC1 | 12.7 | x | 30.2 | x
O=[N+]([O-])c1cc(S(=O)(=O)N2CCCCCC2)ccc1F | 30.9 | 1 | 74.7* | -3.7
Cc1cc(C(=O)CSc2nn(-c3ccccc3)c(=S)s2)c(C)n1Cc1ccco1 | 10.3 | 1 | -7.1 | -2.4
CC(C)(C)OC(=O)C[C@@H]1C/C=C\C[C@H](CC(=O)N(CCO)Cc2ccccc2)C(=O)N[C@@H](Cc2c[nH]c3ccccc23)COC1=O | x | x | -14.1 | x
Cc1ccc(CS(=O)(=O)c2ncc(Cl)c(C(=O)Nc3nnc(C(C)C)s3)n2)cc1 | x | x | 82.8* | x
Cc1cc(C)n(-c2ccc(C(=O)Nc3ccc(C)c(S(=O)(=O)N4CCOCC4)c3)cc2)n1 | 21.6 | x | 53.2* | x
N#Cc1c(NC(=O)c2ccccc2)sc2c1CCCCC2 | 35.6 | 0.4 | 53.3* | 55.3*
Cc1ccc(C(=O)N/N=C\c2ccc[nH]2)cc1[N+](=O)[O-] | 23.5 | 1 | 85.8* | 0.8
O=C(COc1ccc2c(c1)OCO2)Nc1nccs1 | x | x | 52.6* | x
COc1ccc(Cn2c(SCc3cc(C)ccc3C)nc3cc(OC)c(OC)cc3c2=N)cc1 | 18.4 | 1 | 91.7* | 0.3
Cc1cc(NCCCCCCCNc2cc(C)nc3cc([N+](=O)[O-])ccc23)c2ccc([N+](=O)[O-])cc2n1 | x | x | 57.6* | x
CC(=NC1CCCCC1)C1=C(O)c2ccccc2C1=O | 35.0 | 0.4 | 22.2 | 57.5*
Cc1ccc(C2=Nc3ccccc3N=C(C(Cl)Cl)C2)cc1 | x | 0.8 | 54.2* | 24.2
COCCN(C(=O)COC(=O)Cc1ccc(Cl)cc1Cl)c1c(N)n(Cc2ccccc2)c(=O)[nH]c1=O | x | x | -4.7 | x
Cc1ccc(NC(=O)Cc2ccccc2)cc1S(=O)(=O)N1CCOCC1 | x | x | -2.4 | x
O=C(c1ccoc1)N1CCN(c2cc(-c3ccco3)nc3cc(-c4ccccc4)nn23)CC1 | x | x | 27.4 | x
O=C(NCc1ccc(F)cc1F)[C@@H]1CCCN1C(=O)[C@@H]1CCCN1C(=O)c1cccc2ccccc12 | x | x | 7.2 | x
O=C(CSc1nc2ccccc2c(=O)[nH]1)Nc1ccc([N+](=O)[O-])cc1 | x | x | 60.9* | x
N#CCCCC#Cc1ccc2c(c1)COc1c3ccccc3nn1-2 | x | x | 77.0* | x
COc1ccc(/C=C/C(=O)Nc2ccccc2C(F)(F)F)cc1OC | 7.3 | 1.1 | 10.1 | -6.1
Cc1oc(-c2ccc(Cl)cc2)nc1CS(=O)CC(=O)NCc1ccccn1 (stereo unspecified) | x | x | -14.9 | x
Cc1ccc[n+](CC(=O)Nc2cc(C(F)(F)F)ccc2Cl)c1 | 8.0 | 1.1 | -13.2 | -8.6
SMILES | PPC-1+TRAIL kill | FLuc stim CS | C8 TRAIL sens | FLuc inhib CS
COc1ccc(-c2cc(C(=O)OCC(=O)N3CCOCC3)c3ccccc3n2)cc1 | x | x | 62.3* | x
CCc1ccc(C(=O)/C=C/c2cnn(C)c2C)s1 | 29.1 | 0.1 | 24.9 | 85.7*
O=c1cc[nH]c2c1ccc1cccnc12 | x | x | 5.7 | x
O=C1C(=O)c2ccccc2C(O)=C1CCCCl | 11.3 | x | 68.2* | x
CC(=O)Nc1ccc(NC(=O)C(C)OC(=O)CCC2CCCC2)cc1 (stereo unspecified) | x | x | -8.0 | x
Cc1ccnc(Nc2nc3ccccc3o2)n1 | 45.9 | 0.3 | 47.4 | 68.6*
Cc1ccc(O)c(C2=Nc3ccccc3N=C(c3cccs3)C2)c1 | 14.2 | 1.1 | -7.8 | -5.9
Cc1ccn2cc(-c3ccc(O)c(O)c3)nc2c1 | x | x | 76.4* | x
Cc1c(C(=O)N(C)C2CCCCC2)sc2ncnc(N3CCN(c4ccccc4)CC3)c12 | x | x | 13.5 | x
CCOc1ccc(-c2ccc(SCc3ccccn3)nn2)cc1 | -7.3 | 0.8 | 4.9 | 22.9
Nc1cccc(-c2cn3cc(C(F)(F)F)cc(Cl)c3n2)c1 | 33.3 | 0.3 | 34.2 | 67.8*
Cc1nc2c(o1)C(=O)c1ccccc1C2=Nc1ccccc1 | x | x | 94.6* | x
CC(C)(C)OC(=O)NCCCCCc1cn([C@@H](CO)C(=O)NCCCCCCCCCCC(=O)N2CCN(C(=O)OC(C)(C)C)CC2)nn1 | x | x | 59.8* | x
